Measurements collected from several papers.
Compare with care: the assays were run in different laboratories.
Target: Serine/threonine-protein kinase Nek3 (NEK3, Homo sapiens, UniProt P51956)
One construct used (P51956 1-506): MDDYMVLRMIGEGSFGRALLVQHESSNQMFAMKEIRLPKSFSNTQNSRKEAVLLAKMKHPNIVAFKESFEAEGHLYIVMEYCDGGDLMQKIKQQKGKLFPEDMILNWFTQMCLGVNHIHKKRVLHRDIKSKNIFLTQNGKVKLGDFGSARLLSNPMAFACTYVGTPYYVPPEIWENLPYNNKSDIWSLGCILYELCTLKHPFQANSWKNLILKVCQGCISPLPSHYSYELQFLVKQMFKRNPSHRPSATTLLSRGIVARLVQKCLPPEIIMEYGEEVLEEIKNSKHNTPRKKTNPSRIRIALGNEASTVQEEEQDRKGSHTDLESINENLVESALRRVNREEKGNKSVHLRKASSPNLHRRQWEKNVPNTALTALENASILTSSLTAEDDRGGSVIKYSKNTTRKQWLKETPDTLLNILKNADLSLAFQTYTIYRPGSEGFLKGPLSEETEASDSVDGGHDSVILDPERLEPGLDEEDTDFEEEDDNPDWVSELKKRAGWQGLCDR

SMILES | read-out | action | method | concentration | quantity | value
N#CCCc1ccc2c(c1)-c1[nH]c3ccc([N+](=O)[O-])cc3c1CC(=O)N2 | cell-free assay | – | – | 0.5 µM | remaining signal | 104%
CC(C)(C)c1nc(-c2cccc(NS(=O)(=O)c3c(F)cccc3F)c2F)c(-c2ccnc(N)n2)s1 | enzyme activity | inhibitor | radiometric | 1 µM | remaining activity | 85%
CN1CC(Oc2cnc(C#N)cc2-c2ccn3nc(NC(=O)C4CC4)cc3c2)C1 | enzyme activity | inhibitor | – | 1 µM | inhibition | 12%
Cc1ccc(C(=O)Nc2ccc(CN3CCN(C)CC3)c(C(F)(F)F)c2)cc1C#Cc1cnc2cccnn12 | enzyme activity | inhibitor | – | 23.5 nM | remaining activity | 86%
Cc1ccc(Nc2nccc(N(C)c3ccc4c(C)n(C)nc4c3)n2)cc1S(N)(=O)=O | enzyme activity | inhibitor | – | 0.5 µM | remaining activity | 94.2%
CCCCNc1ncc2c(-c3ccc(F)cc3)nn(C[C@H]3CC[C@H](N)CC3)c2n1 | target engagement in cells | inhibitor | chemoproteomics | 20 mM | inhibition | 10.1%
CN(C)C(=O)Cn1cc(-c2nc([C@@](C)(c3ccc(-c4cnc(N)nc4)cc3)C3CC3)no2)cn1 | cell-free assay | – | competition with immobilised ligand | 1 µM | remaining binding | 87%
CCN(CC)c1ccc(C2=NNC(=O)CC2C)cc1[N+](=O)[O-] (stereo not shown) | enzyme activity | inhibitor | – | 10 µM | remaining activity | 90%
CCCOc1ccc(OC)c(F)c1C(=O)c1ccc(C(=O)N[C@@H]2CNC[C@H]2NC(=O)c2ccc3[nH]ncc3c2)cc1 | enzyme activity | inhibitor | – | 10 µM | remaining activity | 101%
Cc1cnc(NC2CCOCC2)nc1-n1cnc(C(=O)NC(CN)c2cc(F)cc(Cl)c2)c1 (stereo not shown) | enzyme activity | inhibitor | radiometric | 1 µM | remaining activity | 65%
C[C@H](c1ccnc(Nc2nc3ccc(-c4cc(N(C)C)ncn4)cc3[nH]2)c1)N1CCN(C(=O)CC(F)(F)F)CC1 | cell-free assay | – | competition with immobilised ligand | 0.1 µM | remaining binding | 100%
CCCS(=O)(=O)Nc1ccc(F)c(C(=O)c2c[nH]c3ncc(-c4ccc(Cl)cc4)cc23)c1F | enzyme activity | inhibitor | – | 1 µM | inhibition | < 10%
O=C1NC(=O)c2cc(Nc3ccc(F)cc3)c(Nc3ccc(F)cc3)cc21 | cell-free assay | – | – | 0.5 µM | remaining signal | 99.1%
CCCCN(CCCC)C(=O)CN1C[C@@H](c2cc(OC)c3c(c2)OCO3)[C@H](C(=O)O)[C@H]1CC(C)(C)CCC | cell-free assay | – | competition with immobilised ligand | 1 µM | remaining binding | 72.9%
Cn1cnc(Br)c1C1=CN(c2ncnc3[nH]cnc23)CCS1 | enzyme activity | inhibitor | radiometric | 50 nM | inhibition | 14.7%
CNCc1ccccc1-c1csc([C@@H](C)Nc2nc(C)nc3cc(OC)c(OC)cc23)c1 | cell-free assay | – | competition with immobilised ligand | 1 µM | remaining binding | 100%
Cc1sc(C(=O)NC2COC2)cc1-n1cc(NC(=O)Nc2c(F)cccc2Cl)cn1 | enzyme activity | inhibitor | – | 10 µM | remaining activity | 87.5%
CNC(=O)c1ccc(Nc2ncc(C(F)(F)F)c(NCc3nccnc3N(C)S(C)(=O)=O)n2)cc1 | cell-free assay | – | competition with immobilised ligand | 0.1 µM | remaining binding | 100%
CC(C)(O)[C@H]1CC[C@H](Nc2ccc3ncc(-c4cccc(C(F)(F)F)c4)n3n2)CC1 | enzyme activity | inhibitor | – | 1 µM | remaining activity | 91%
